{
  "source": "ChEMBL document CHEMBL4619773",
  "about": "“Chemoreactive-Inspired Discovery of Influenza A Virus Dual Inhibitor to Block Hemagglutinin-Mediated Adsorption and Membrane Fusion” (J Med Chem, 2020)",
  "key": {"[1]": {"tested_on": "Influenza A virus (A/Puerto Rico/8/1934(H1N1))", "test": "Inhibition of Hemagglutinin T30N/E233D/T359A mutant in Influenza A virus (A/Puerto Rico/8/1934(H1N1))/H1N1 pseudovirus infected in 293FT cells assessed as reduction in virus infection at 50 ug/ml pre-treated with virus before infection and measured after 48 hrs by inverted fluorescence microscopy", "type": "cell-based", "how_it_was_run": "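GFP-reporter lentiviral pseudoviruses bearing PR8 wild-type or mutant (T30N/E233D/T359A or T359A) HA plus NA were produced in 293FT cells. Pseudovirus was pretreated with 50 µg/ml compound for 1 h at 37 °C before infection. GFP-positive cells were counted by fluorescence microscopy at 48 h p.i.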"}, "[2]": {"tested_on": "Influenza A virus (A/Puerto Rico/8/1934(H1N1))", "test": "Inhibition of Hemagglutinin T359A mutant in Influenza A virus (A/Puerto Rico/8/1934(H1N1))/H1N1 pseudovirus infected in 293FT cells assessed as reduction in virus infection at 50 ug/ml pre-treated with virus before infection and measured after 48 hrs by inverted fluorescence microscopy", "type": "cell-based", "how_it_was_run": "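PR8 pseudoviruses (IAV-GFP) carrying wild-type HA or a mutant HA (T30N/E233D/T359A or T359A) were made in 293FT cells by co-transfecting HA, NA, HIV backbone and GFP reporter plasmids, and supernatants were harvested at 48 h. Pseudovirus was pretreated with compound at 50 µg/ml for 1 h at 37 °C before infection. Infected GFP-positive cells were viewed by fluorescence microscopy 48 h p.i.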"}},
  "note": "Calls of active or inactive are those of the source. The calls are words filed in the database; no cut-off is given here.",
  "data": [
    {"smiles": "CC(=O)c1cc(C)c(O)c(Cc2[nH]c3ccccc3c2Cc2c(O)c(C)cc(C(C)=O)c2O)c1O", "values": [
      {"measurement": "inhibition", "setting": "[1]", "value": "inactive"},
      {"measurement": "inhibition", "setting": "[2]", "value": "inactive"}
    ]}
  ]
}
